Most compounds without a hit are left out; they make up all but 3.5% or so of the library.
RGS4 block: inhibitors of human RGS4 | HEK293 M3R/RGS4 inducible, Fluo-4 calcium flux; active compounds read high; triggered by carbachol at its EC20 | B-score at 10 µM | actives 0.45% (n = 310,000) | AID 463165;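 active means B-score, a plate-corrected calcium signal, over three deviations above library mean, with baseline fluorescence within five deviations of library mean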;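 further: RGS4 expression induced by doxycycline in cells with stable M3 receptor; B-score is computed from the integrated fluorescence ratio over baseline after carbachol; higher B-score means a larger calcium signal and so more RGS4 inhibition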
Target sequence (P49798 whole entry, looked up): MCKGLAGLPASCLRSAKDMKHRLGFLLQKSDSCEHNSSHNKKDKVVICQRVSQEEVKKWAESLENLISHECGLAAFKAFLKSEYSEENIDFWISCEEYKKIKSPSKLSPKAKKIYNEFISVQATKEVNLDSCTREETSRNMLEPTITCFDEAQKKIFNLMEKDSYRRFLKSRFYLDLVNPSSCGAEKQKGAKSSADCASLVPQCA
MrgX1 antag: antagonists of human MrgX1 receptor. Q96LB2. MRGX1-HEK293 calcium flux, Fluo-4, BAM8-22 antagonism; active compounds read low. B-score at 10 µM. actives 1.3% (n = 310,000). AID 588676;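 active means calcium-response B-score plate-corrected more than 3 library SD below zero, starting fluorescence within 5 deviations, no agonist response on first addition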;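 further: peak minus trough fluorescence over baseline after final BAM8-22 challenge near maximal dose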
Target sequence (Q96LB2 whole entry, looked up): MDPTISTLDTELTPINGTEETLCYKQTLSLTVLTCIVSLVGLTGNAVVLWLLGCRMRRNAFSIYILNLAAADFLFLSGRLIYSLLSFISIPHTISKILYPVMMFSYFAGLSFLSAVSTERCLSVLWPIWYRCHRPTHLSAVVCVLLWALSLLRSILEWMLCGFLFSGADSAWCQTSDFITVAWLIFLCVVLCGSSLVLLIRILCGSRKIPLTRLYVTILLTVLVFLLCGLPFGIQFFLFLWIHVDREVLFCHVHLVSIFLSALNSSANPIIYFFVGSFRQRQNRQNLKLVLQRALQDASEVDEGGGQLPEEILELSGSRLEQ
MrgX1 ag: agonists of human MrgX1 receptor; Q96LB2; MrgX1-HEK293 cells, Fluo-4 calcium fluorescence, agonist mode; active compounds read high; B-score at 10 µM; actives 0.44% (n = 310,000);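 active means calcium response B-score plate-corrected fluorescence ratio at least 3 library SD, with starting fluorescence B-score inside 5 SD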
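times = overnight plating, then 30 min 37 °C plus 30 min room-temperature dye loading | assay system = stable human MrgX1 HEK293 cell line | input = fifteen thousand cells per well | signal = kinetic calcium dye fluorescence, Fluo-4 NW | dosing = compound delivered in addition one of three | read-out = B-scored fluorescence response ratio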
RGS4 pot: RGS4 potentiation or activation. HEK293 M3R/inducible RGS4, carbachol calcium flux Fluo4; active compounds read low. B-score at 10 µM. actives 0.92% (n = 310,000);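 active means B-score of the integrated calcium signal more than 4 SD below the library mean, with starting fluorescence not abnormally high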;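 further: negative B-score means reduced calcium response which marks RGS4 activation or potentiation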
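test system = M3R-expressing HEK293 line, RGS4 induced by doxycycline | probe or stimulus = carbachol at ECmax as muscarinic agonist stimulus | timing = dye loading 30 min 37 °C, buffer rest 30 min RT | signal = calcium dye Fluo4 fluorescence | evaluation = B score from integrated fluorescence ratio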
MrgX1 allo act: human MrgX1 positive allosteric modulation, primary screen; Q96LB2; MrgX1-HEK293, Fluo-4 calcium flux, FDSS; active compounds read high; B-score at 10 µM; actives 0.63% (n = 310,000); AID 588675;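 active means plate-corrected calcium response at least 3 library SD above typical, normal starting fluorescence, not activating the receptor alone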;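 further: compound read alongside a low EC10 to EC30 dose of BAM8-22 agonist; peak minus trough fluorescence over baseline measured at the second addition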
A number is an active result; . = inactive; / = no result shown.

SMILES	RGS4 block	MrgX1 antag	MrgX1 ag	RGS4 pot	MrgX1 allo act
Cn1nc(C(=O)NCCOc2ccccc2)c2ccccc2c1=O	.	.	.	.	10
Cc1cc(C)c[n+](-c2[nH]c(=O)sc2/C=N/NC([S-])=Nc2ccccc2)c1	.	-6.7	.	.	.
COc1ccc(CC(=O)NC(C)(C)C)cc1S(=O)(=O)N1CCOCC1	.	.	.	.	.
CN(c1ccccc1)c1ccc(/C=C(\CCC(=O)O)c2nc3ccccc3s2)cc1[N+](=O)[O-]	.	-7.4	.	.	.
O=C(c1ccccc1)c1ccc(Sc2ccc([N+](=O)[O-])cc2)cc1	.	.	.	.	.
CCC(C)(C)C1CCC2(CC1)NC(=S)N(c1ccccc1)N2 (centres undefined)	.	.	.	.	.
N#C/C(=C\c1ccc(O)cc1)C(=O)N1CCCC1	.	.	.	.	.
COc1cc(CN2CCCC(C(=O)Nc3cccc(-n4cccn4)c3)C2)ccc1F (centres undefined)	.	.	.	.	.
C=CCN1C(=O)/C(=C\C=C2\N(C)c3ccccc3C2(C)C)SC1=S	.	.	31	.	.
CSc1ccc(C2C(C#N)=C(N)Oc3c2ccc(=O)c2c(C)oc(C)c32)cc1 (centres undefined)	.	.	.	.	9.8
O=C(Nc1ccn(Cc2ccccc2F)n1)c1ccc(COc2cccc(Br)c2)cc1	.	.	.	.	.
CCN1CCc2nc3sc(C(=O)N4CCc5ccccc5C4)c(N)c3cc2C1	.	.	.	.	.
O=C1/C(=C\c2cccc([N+](=O)[O-])c2O)SC(=S)N1Cc1ccccc1	.	-8	.	.	.
CCOc1cccc2c1OC(c1cc(OC)c(OC)c(OC)c1)N1N=C(c3ccc(C)o3)CC21 (centres undefined)	.	-5.8	.	.	.
COc1cc(/C=C/C(=O)O)cc(S(=O)(=O)Nc2cccc(SC)c2)c1OC	.	-6.3	.	.	.
Cc1nc2ccccc2c(=O)n1CCN1CCOCC1	.	.	.	-7.37	.
Cc1ccc2[nH]c(=O)c(C(c3nnnn3Cc3ccccc3)N3CCc4ccccc43)cc2c1 (centres undefined)	.	.	.	.	.
Cc1ccc(OCC(=O)O/N=C(\N)c2ccncc2)c(C)c1	.	.	.	.	.
CCOC(=O)CSC1=C(C#N)C(=O)NC2(CCCCC2)S1	.	.	.	.	.
O=C(O)C(c1ccccc1)N1CCCCC1 (centres undefined)	.	-4.7	.	.	.
C#CCOCCOCCOCCNc1nc(N2CCN(C(=O)CCCCCCCCCCNC(=O)[C@H](CCCCN)n3cc(CCCC(=O)O)nn3)CC2)nc(N2CCN(C(=O)CCCCCCCCCCNC(=O)[C@H](CCCN=C(N)N)n3cc(C[C@@H](C)CC)nn3)CC2)n1	/	.	40	/	.
CCc1ccccc1NC(=O)c1ccccc1N1C(=O)C2C3C=CC(C3)C2C1=O (centres undefined)	.	.	.	.	.
OC(CNC1CCCCC1)COCCOc1ccc(Br)cc1 (centres undefined)	.	-9.2	.	.	.
O=C(CSc1nc(-c2ccccc2)cs1)NCc1ccco1	.	.	.	.	.
CN1CCN(S(=O)(=O)c2cccc(C(=O)Nc3cccc([N+](=O)[O-])c3)c2)CC1	.	.	.	.	.
SMILES	RGS4 block	MrgX1 antag	MrgX1 ag	RGS4 pot	MrgX1 allo act
C=CCc1cccc2cc(C(=O)Nc3ccc(CC(=O)O)cc3)c(=O)oc12	.	.	.	.	.
Cc1ccc(NC(=S)NN2CCN(C)CC2)c(C)c1	.	.	.	.	.
CCOC(=O)c1ccc(-n2ncc(C(=O)OCC)c2N)cc1	.	.	.	.	.
CN1CCCC(OC(=O)c2cccc(Br)c2)C1 (centres undefined)	.	.	.	.	.
N=C1S/C(=C\c2ccco2)C(=O)N1c1ccc2c(c1)OCO2	.	.	.	.	.
COn1c(SC(C)C)nc2ccccc2c1=O	.	.	.	.	9.21
COc1ccc(S(=O)(=O)CC(=O)c2cc3cccc(C)c3oc2=O)cc1	.	.	42	.	.
Cc1cccc(-n2nc(C(=O)c3ccco3)cc(-c3nc4ccccc4[nH]3)c2=N)c1	.	.	.	-8.1	.
CC(=O)OCC1O[C@@H](O[C@@H]2C[C@H]3C(C)(C)[C@H](OC(C)=O)CC[C@]3(C)[C@H]3CC[C@]45C[C@]4(CC[C@H]5[C@@H](C)C[C@@H](O)[C@H](O)C(C)(C)O)[C@@]32C)[C@H](O)[C@@H](O)[C@@H]1O (some centres undefined)	.	.	42	.	.
Cc1ccc(-c2nc(SCC(=O)Nc3cc(S(=O)(=O)N4CCCCC4)ccc3Cl)n[nH]2)cc1	.	.	.	.	.
O=C(NC(c1cccnc1)C(F)(F)F)c1cc(COc2ccc3c(c2)CCCC3)on1 (centres undefined)	.	.	.	-7.1	.
O=C(NC1CCCCC1)c1ccc(N2CCCC2=O)cc1	.	.	.	.	.
Cn1cccc1/C=N\NC(=O)C1COc2ccc(C(C)(C)C)cc2O1 (centres undefined)	.	.	.	.	8.09
CN1CCN(/N=C/c2ccc(-c3ccccc3)cc2)CC1	.	.	.	.	.
O=C(Oc1cccc2cccnc12)c1cccc(N2C(=O)C3C4CCC(C4)C3C2=O)c1 (centres undefined)	5.97	.	.	.	.
CNc1ccc(/C=C(\C#N)C(=O)Nc2ccccn2)cc1[N+](=O)[O-]	.	.	.	.	.
NS(=O)(=O)c1ccc(CCNCc2ccccc2OCc2ccc(Cl)cc2)cc1	.	-7.2	.	.	.
Cc1ccc(C(=O)/C=C/c2ccc(Br)cc2)o1	.	.	.	.	.
Cc1c(C=O)c2ccccn2c1C(=O)c1ccc(F)cc1	.	.	.	.	.
C/C(=C\c1ccccc1)C(=O)N1CCN(c2cccc(C(F)(F)F)c2)CC1	.	-4.95	.	.	.
CCOc1ccc(-c2c(C(=O)N/N=C/c3ccoc3)nnn2-c2nonc2N)cc1	.	.	.	.	.
COc1ccc(NC(=O)c2ccccc2NS(C)(=O)=O)cc1OC	.	.	.	.	.
O=C(CSc1nc2ccccc2c(=O)n1Cc1ccco1)c1ccccc1	.	.	.	.	.
CCN1c2ccccc2NC2C1C(C(C)=O)C(=O)N2c1ccc(Cl)cc1 (centres undefined)	.	-5.1	.	.	.
COc1ccc(OC)c(-c2cc(C(=O)N3CCN(c4ncccn4)CC3)c3ccccc3n2)c1	.	.	.	-7.1	.
COc1ccc(CNC(=O)C2CCCN(S(=O)(=O)c3ccc4c(c3)CCCN4C(C)=O)C2)cc1 (centres undefined)	.	.	.	.	.
CCC(C)NC(=O)c1ccc(CN2CCc3ccccc3C2)cc1 (centres undefined)	.	.	.	-7.5	.
O=Cc1ccc(Oc2ccc(F)cc2)nc1	.	-4.52	.	.	.

High-throughput results from PubChem BioAssay.
